Data from ChEMBL document CHEMBL1155297, “Synthesis, antimicrobial and antioxidant activities of substituted pyrazoles, isoxazoles, pyrimidine and thioxopyrimidine derivatives” (2009).

Experiments:
Format in all cases: functional
[1] = tested on: Staphylococcus aureus; assay: Antibacterial activity against Staphylococcus aureus NCIM 5021 at 100 ug/disk after 24 hrs by agar disk diffusion method; conditions: NCIM 5021, 24 h, read-out: IZ
How it was run: (§1)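 Agar disc diffusion on nutrient agar plates pre-inoculated with each bacterium. Sterile 6 mm filter-paper discs were moistened with compound in DMSO at the stated per-disc amount. Plates were incubated at 37 °C, and the growth-inhibition zone diameter was read after 24 h. Each determination was run in triplicate, and the mean of three independent readings is reported.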

[2] = tested on: Staphylococcus aureus; assay: Antibacterial activity against Staphylococcus aureus NCIM 5021 at 200 ug/disk after 24 hrs by agar disk diffusion method; conditions: NCIM 5021, 24 h, read-out: IZ; how it was run: as §1
[3] = tested on: Bacillus subtilis; assay: Antibacterial activity against Bacillus subtilis NCIM 2063 at 100 ug/disk after 24 hrs by agar disk diffusion method; conditions: NCIM 2063, 24 h, read-out: IZ; how it was run: as §1
[4] = tested on: Bacillus subtilis; assay: Antibacterial activity against Bacillus subtilis NCIM 2063 at 200 ug/disk after 24 hrs by agar disk diffusion method; conditions: NCIM 2063, 24 h, read-out: IZ; how it was run: as §1
[5] = tested on: Klebsiella pneumoniae; assay: Antibacterial activity against Klebsiella pneumoniae NCIM 2957 at 100 ug/disk after 24 hrs by agar disk diffusion method; conditions: NCIM 2957, 24 h, read-out: IZ; how it was run: as §1
[6] = tested on: Klebsiella pneumoniae; assay: Antibacterial activity against Klebsiella pneumoniae NCIM 2957 at 200 ug/disk after 24 hrs by agar disk diffusion method; conditions: NCIM 2957, 24 h, read-out: IZ; how it was run: as §1
[7] = tested on: Proteus vulgaris; assay: Antibacterial activity against Proteus vulgaris NCIM 2027 at 100 ug/disk after 24 hrs by agar disk diffusion method; conditions: NCIM 2027, 24 h, read-out: IZ; how it was run: as §1
[8] = tested on: Proteus vulgaris; assay: Antibacterial activity against Proteus vulgaris NCIM 2027 at 200 ug/disk after 24 hrs by agar disk diffusion method; conditions: NCIM 2027, 24 h, read-out: IZ; how it was run: as §1
[9] = tested on: Fusarium solani; assay: Antifungal activity against Fusarium solani NCIM 1330 at 100 ug/disk after 48 hrs by agar disk diffusion method; conditions: NCIM 1330, 48 h, read-out: IZ
How it was run: (§2)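 Fungal disc diffusion on nutrient agar plates pre-inoculated with each fungus. 6 mm sterile paper discs carried the compound in DMSO at the stated amount per disc. Plates were held at 37 °C, and inhibition-zone diameter was measured after 48 h. Values are the mean of three independent triplicate readings.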

[10] = tested on: Fusarium solani; assay: Antifungal activity against Fusarium solani NCIM 1330 at 200 ug/disk after 48 hrs by agar disk diffusion method; conditions: NCIM 1330, 48 h, read-out: IZ; how it was run: as §2
[11] = tested on: Curvularia lunata; assay: Antifungal activity against Curvularia lunata NCIM 716 at 100 ug/disk after 48 hrs by agar disk diffusion method; conditions: NCIM 716, 48 h, read-out: IZ; how it was run: as §2
[12] = tested on: Curvularia lunata; assay: Antifungal activity against Curvularia lunata NCIM 716 at 200 ug/disk after 48 hrs by agar disk diffusion method; conditions: NCIM 716, 48 h, read-out: IZ; how it was run: as §2
[13] = tested on: Aspergillus niger; assay: Antifungal activity against Aspergillus niger NCIM 596 at 100 ug/disk after 48 hrs by agar disk diffusion method; conditions: NCIM 596, 48 h, read-out: IZ; how it was run: as §2
[14] = tested on: Aspergillus niger; assay: Antifungal activity against Aspergillus niger NCIM 596 at 200 ug/disk after 48 hrs by agar disk diffusion method; conditions: NCIM 596, 48 h, read-out: IZ; how it was run: as §2
[15] = tested on: Radical scavenging activity; assay: Antioxidant activity assessed as DPPH free radical scavenging activity at 100 uM after 20 mins
How it was run: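 DPPH scavenging: compound solutions were added to DPPH in dioxane/ethanol and kept at ambient temperature for 20 min. Absorbance was read at 517 nm. The test–control difference was expressed as percent DPPH radical scavenging.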

[16] = Antioxidant activity assessed as nitric oxide production at 100 uM after 120 mins by Griess reagent method
How it was run: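 Nitric oxide assay with Griess read-out. At intervals, 0.5 ml of incubation solution was mixed with 0.5 ml Griess reagent (1% sulfanilamide, 0.1% N-naphthylethylenediamine dihydrochloride, 2% o-phosphoric acid in water). The control received an equal amount of solvent and was handled identically.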

| Compound | zone of inhibition at 100 µg/disc [1] [mm] | zone of inhibition at 200 µg/disc [2] [mm] | zone of inhibition at 100 µg/disc [3] [mm] | zone of inhibition at 200 µg/disc [4] [mm] | zone of inhibition at 100 µg/disc [5] [mm] | zone of inhibition at 200 µg/disc [6] [mm] | zone of inhibition at 100 µg/disc [7] [mm] | zone of inhibition at 200 µg/disc [8] [mm] | zone of inhibition at 100 µg/disc [9] [mm] | zone of inhibition at 200 µg/disc [10] [mm] | zone of inhibition at 100 µg/disc [11] [mm] | zone of inhibition at 200 µg/disc [12] [mm] | zone of inhibition at 100 µg/disc [13] [mm] | zone of inhibition at 200 µg/disc [14] [mm] | inhibition [15] [%] | inhibition [16] [%] |
| --- | --- | --- | --- | --- | --- | --- | --- | --- | --- | --- | --- | --- | --- | --- | --- | --- |
| Cc1ccc(C(=O)CC(C(=O)c2ccc(C)cc2)C2C(N)=NN=C2N)cc1 (stereo unspecified) | 25 | 28 | 27 | 29 | 25 | 27 | 24 | 26 | 32 | 35 | 31 | 33 | 30 | 31 | 66.5 | 68.2 |
| N=C1ON=C(N)C1C(CC(=O)c1ccccc1)C(=O)c1ccccc1 (stereo unspecified) | 23 | 26 | 24 | 27 | 23 | 25 | 21 | 24 | 30 | 31 | 30 | 32 | 27 | 29 | 42.3 | 43.5 |
| NC1=NN=C(N)C1C(CS(=O)(=O)c1ccccc1)S(=O)(=O)c1ccccc1 (stereo unspecified) | 30 | 32 | 31 | 33 | 28 | 30 | 24 | 25 | 34 | 37 | 33 | 36 | 31 | 34 | 58.5 | 60 |
| CN1C(=N)C(C(CC(=O)c2ccc(Cl)cc2)C(=O)c2ccc(Cl)cc2)C(=N)N(C)C1=O (stereo unspecified) | 12 | 14 | 11 | 13 | 9 | 10 | 9 | 11 | 14 | 16 | 13 | 15 | 11 | 13 | 29.9 | 28.2 |
| Cc1ccc(C(=O)CC(C(=O)c2ccc(C)cc2)C2C(=N)N(C)C(=O)N(C)C2=N)cc1 (stereo unspecified) | 10 | 12 | 9 | 10 | 7 | 8 | 7 | 9 | 12 | 15 | 14 | 16 | 10 | 12 | 21.7 | 20.3 |
| NC1=NC(=S)N=C(N)C1C(CS(=O)(=O)c1ccccc1)S(=O)(=O)c1ccccc1 (stereo unspecified) | 22 | 25 | 23 | 26 | 21 | 23 | 19 | 21 | 18 | 20 | 19 | 22 | 16 | 19 | 46.9 | 45.8 |
